This is a sample that favours compounds with a hit; in the whole collection about 2.5% have one here.
MC4R ag barr: human MC4R agonism via beta-arrestin. P32245. U2OS MC4R beta-arrestin complementation, luminescence; percent of melanotan II response, DMSO zero. activation, % at 8.9 µM. 360,000 tested, 0.98% active;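 active = activation above a per-plate cutoff, the mean activation of sample wells on that plate plus 3 SD, cut at about 8% in these data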
NTR1 agonist: NTR1 (human) agonism; P30989; NTR1-U2OS beta-arrestin-GFP spot imaging, agonist mode; 330,000 tested, 0.17% active; AID 493036; activation, % at 20 µM;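 active = activation at or above 40% of the spot to cytoplasm intensity ratio, with at least 20 cells analyzed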;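 also: 0% = DMSO without peptide and 100% = 100 nM NTR1 peptide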
Rev-erbA mod: modulators of human Rev-erb alpha DNA binding; P20393; Rev-erbα–FITC-DNA binding, fluorescence polarization, 90 min; activity, % at 10 µM; 370,000 tested, 0.79% active;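 active = activity above about 14%, limit read from the data; passing the limit was not always enough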;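 also: 0% = DMSO wells with 35 nM protein and 100% = DMSO wells with 750 nM protein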
PG9 binder: binds the HIV-1 gp120 antibody PG9. AID 624416. TR-FRET gp120-PG9 antibody binding. 360,000 tested, 0.43% active. inhibition, % at 6.7 µM; in the data active = inhibition above about 8.5%
MC4R antag cAMP: antagonists of human melanocortin 4 receptor (MC4R); P32245; MC4R-expressing cells, MTII-stimulated cAMP, LANCE TR-FRET; inhibition, % at 6.5 µM; 360,000 tested, 0.48% active; AID 540295;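 active = inhibition above its plate's cutoff, the mean of tested wells on that plate plus 3 SD, cut at about 29% in these data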;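 also: 0% = Melanotan II alone and 100% = Melanotan II plus saturating MCL0020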
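Material – human MC4R-expressing U2OS cells · Repeats – no replicates · Detection – TR-FRET with Eu-cAMP and labeled anti-cAMP, 671 nm · Times – compound 30 min, challenge 1 h, detection 1 h · Compound – single nominal compound dose of 6.5 µM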
MC4R barr ag: human MC4R beta-arrestin agonism confirmation; shares compounds with MC4R ag barr; U2OS MC4R beta-arrestin recruitment, luminescence; scaled DMSO 0%, Melanotan II 100%; activation, % at 8.9 µM; 2,400 tested, 31% active;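 active = mean activation across replicates above the hit cutoff set in the earlier primary screen, cut at about 8% in these data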
MOR DOR agonist: counter-screen for MC4R agonists: agonists of mu-delta opioid heterodimer; shares compounds with MC4R ag barr; 2,400 tested, 5.8% active; activation, % at 9.2 µM; U2OS PathHunter beta-arrestin, beta-gal luminescence; percent of deltorphin B response, DMSO zero;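 active = mean activation across replicates exceeds the hit threshold derived in the earlier primary screen, cut at about 18% in these data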;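 also: 100% = deltorphin B at 0.9 µM final and 0% = DMSO alone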
Target sequence (P35372 whole entry, looked up): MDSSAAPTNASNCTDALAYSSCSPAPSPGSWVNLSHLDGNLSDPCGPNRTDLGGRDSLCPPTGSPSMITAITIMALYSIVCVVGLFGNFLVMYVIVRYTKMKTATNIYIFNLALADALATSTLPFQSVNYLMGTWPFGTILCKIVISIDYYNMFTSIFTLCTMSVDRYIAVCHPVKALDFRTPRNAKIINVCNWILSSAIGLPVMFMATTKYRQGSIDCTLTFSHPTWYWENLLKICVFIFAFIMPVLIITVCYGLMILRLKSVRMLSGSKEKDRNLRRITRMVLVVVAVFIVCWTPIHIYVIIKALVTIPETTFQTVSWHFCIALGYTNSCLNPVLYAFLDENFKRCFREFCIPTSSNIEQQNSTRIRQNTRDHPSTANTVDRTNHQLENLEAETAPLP
Target sequence (P41143 whole entry, looked up): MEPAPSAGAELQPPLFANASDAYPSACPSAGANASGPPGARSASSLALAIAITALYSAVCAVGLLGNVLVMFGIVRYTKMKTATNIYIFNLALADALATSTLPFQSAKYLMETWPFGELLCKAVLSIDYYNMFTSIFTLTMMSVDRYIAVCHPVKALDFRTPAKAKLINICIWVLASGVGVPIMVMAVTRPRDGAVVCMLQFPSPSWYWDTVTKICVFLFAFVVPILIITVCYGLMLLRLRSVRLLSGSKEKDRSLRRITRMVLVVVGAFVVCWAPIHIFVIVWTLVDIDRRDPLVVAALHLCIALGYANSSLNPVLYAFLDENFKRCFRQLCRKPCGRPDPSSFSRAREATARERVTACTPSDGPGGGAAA
PG9 binder conf: PG9 antibody binding, confirmed. TR-FRET PG9 antibody binding, biochemical. inhibition, % at 6.7 µM. 1,500 tested, 90% active. AID 651571. shares compounds with PG9 binder; in the data active = inhibition above about 9%
PGV04 Ab binding: counter-screen for PG9 binders: binding control antibody PGV04; shares compounds with PG9 binder; TR-FRET PGV04 antibody-gp120 binding, biochemical; inhibition, % at 6.7 µM; 1,500 tested, 95% active; in the data active = inhibition above about 9.5%
PG9 binder DR: PG9 antibody binding, dose response | shares compounds with PG9 binder | 95 tested, under 10 active | IC50, µM | TR-FRET PG9 antibody-gp120 binding inhibition; in the data active = IC50 below about 10 µM
PGV04 binding DR: counter-screen for PG9 binders: binding to control antibody PGV04; shares compounds with PG9 binder; TR-FRET binding to control antibody PGV04; IC50, µM; 95 tested, 20% active
PG126 DR counter: binds control antibody PG126 in PG9 counter-screen | AID 651939 | shares compounds with PG9 binder | TR-FRET binding to antibody PG126, counterscreen | 95 tested, 20% active | IC50, µM
Numbers without * were called inactive; i = inactive; . = no result given. Rule as the data show it, unless noted: active = IC50 below about 9 µM; inactive = the rest.

SMILES	MC4R ag barr	NTR1 agonist	Rev-erbA mod	PG9 binder	MC4R antag cAMP	MC4R barr ag	MOR DOR agonist	PG9 binder conf	PGV04 Ab binding	others
COc1ccc(CCNC(=O)CSc2nc3sc(C(=O)O)c(C)c3c(=O)[nH]2)cc1OC	-4	2	-4	-3	-1	.	.	.	.
N#Cc1c(N)c(C#N)c(-c2ccc3c(c2)OCO3)c2c1CCCC2	10*	24	13	11*	5	2	4	10*	23*
COc1cccc(-c2cc(C(=O)N3CC4(C)CC3CC(C)(C)C4)no2)c1 (stereo not drawn)	1	12	-1	2	1	.	.	.	.
Cc1cccc(NC(=O)CNC(=O)c2sc3ccccc3c2Cl)n1	11*	0	7	12*	4	-1	13	4	41*
COc1ccccc1-c1cn[nH]c1-c1ccc(O)cc1O	0	-1	2	0	9	.	.	.	.
CCCCCN1CCCCC(NC(=O)c2ccccc2OC)C1=O (stereo not drawn)	.	.	-3	.	.	.	.	.	.
C#CCn1c(=NC(=O)c2ccco2)sc2cccc(Cl)c21	33*	7	18	16*	-8	5	11	16*	45*
Cc1ccc(-c2cc(C(=O)N(C)Cc3cnn(C)c3C)c3cc(Br)ccc3n2)cc1	9.7*	17	11	21*	13	2	3	25*	30*
CC(=O)c1cccc(N/C=C\c2nnnn2-c2ccc(F)cc2)c1	16*	4	-11	17*	2	6	3	11*	20*
COc1cc2cc(C(=O)NCCc3ccccc3)[nH]c2cc1OC	-1	-1	-4	-1	-1	.	.	.	.
CCN(C(=O)c1cc2c(=O)[nH]c3ccc(C)cc3c2s1)c1ccc(F)cc1	12*	4	-2	15*	9	2	6	14*	24*
Cc1sc2nc(SCC(=O)NCc3ccco3)[nH]c(=O)c2c1C	-1	2	-4	28*	4	.	.	29*	42*
COc1ccc(Nc2nc3cc(C)ccc3cc2C#N)c(OC)c1	-2	0	1	0	-22	.	.	.	.
CCc1ccc(CCC(=O)Nc2sc3c(c2C#N)CCCC3)o1	-3	7	-4	1	-14	.	.	.	.
O=C(Nc1nnc(SCc2ccc(F)cc2)s1)c1ccc2ncsc2c1	17*	.	12	9.7*	4	-1	3	19*	25*
Cc1cc(C)c(C#N)c(SCC(=O)Nc2ccccc2C)n1	-2	1	4	-1	7	.	.	.	.
COc1cc(/C=N/NC(=O)C2COc3ccccc3O2)ccc1O (stereo not drawn)	-2	0	7	-2	2	.	.	.	.
Cc1cc(C)c2nc(-c3ccccn3)cc(C(=O)Nc3cc(C)on3)c2c1	16*	3	11	17*	14	3	4	19*	27*
CC(=O)Nc1cccc(-c2nc3ccccc3s2)c1	0	2	-1	-2	-3	.	.	.	.
Cc1ccc2cc(CN(C(=O)c3cccs3)c3ccccc3)c(=O)[nH]c2c1	1	4	21	14*	-3	.	.	21*	33*
CCCCOCCCNC(=O)C[C@H]1C[C@@]2(C(=O)OC)C(=C[C@H](C(C)C)O[C@@H]2C2CC2)N(Cc2cccc3ccccc23)C1=O	.	.	-6	.	.	.	.	.	.
CON(c1nc(Cl)nc(N(C)C)n1)S(=O)(=O)c1ccc(C)cc1	-3	4	-3	10*	7	.	.	6	8
CSc1ccc(C(=O)NC2CCSc3ccccc32)cc1 (stereo not drawn)	21*	0	1	16*	-4	3	6	11*	10*	PG9 binder DR=>67;PGV04 binding DR=i;PG126 DR counter=i
CSc1ccc(/C=C(\NC(=O)c2ccc(C)cc2)C(=O)Nc2cccc(C)c2)cc1	-1	3	-2	0	8	.	.	.	.
CCSc1nnc(NC(=O)c2csc3c2CCCC3)s1	15*	3	12	9.2*	0	27*	15	24*	38*
SMILES	MC4R ag barr	NTR1 agonist	Rev-erbA mod	PG9 binder	MC4R antag cAMP	MC4R barr ag	MOR DOR agonist	PG9 binder conf	PGV04 Ab binding	others
Cc1nn(-c2ccccc2)c2sc(C(=O)NNC(=O)COc3cccc4ccccc34)cc12	25*	6	9	10*	4	6	4	11*	20*
Cn1cc(CCOCc2ccccc2)c2ccccc21	.	.	3	0	.	.	.	.	.
N/C(=N\c1nc(CSc2nc3ccccc3s2)cc(=O)[nH]1)Nc1ccc(F)cc1	12*	12	7	9.3*	2	1	3	27*	40*
COC(=O)C1CN(Cc2ccc(C)cc2)CCS(=O)(=O)N1Cc1cn(Cc2ccccc2)nn1 (stereo not drawn)	.	.	-7	.	.	.	.	.	.
CC(=O)c1cccc(NC(=O)CNC(=O)c2sc3ccccc3c2Cl)c1	19*	0	12	15*	9	24*	18*	17*	41*
Cc1cccc(-c2nsc(SCC(=O)Nc3nccs3)n2)c1	13*	0	8	10*	6	0	8	9.2*	12*
O=C(NCCc1c[nH]c2ccccc12)OCc1cn(Cc2ccc(F)cc2F)nn1	.	.	-2	.	.	.	.	.	.
CCCCCCCCN1C(=O)[C@@H](CC(=O)NCc2ccc(OC)c(OC)c2)C[C@@]2(C(=O)OC)C1=C[C@H](C(C)C)O[C@@H]2C1CC1	.	.	3	.	.	.	.	.	.
O=C(CSc1ncnc2sccc12)Nc1ccccc1	-2	0	0	1	20	.	.	.	.
COc1ccc(-c2nsc(SCC(=O)Nc3cc(C)on3)n2)cc1	17*	0	13	42*	6	-1	7	41*	55*
CCOC(=O)c1cnc2ccccc2c1NCCO	1	0	3	1	-1	.	.	.	.

Screening data from PubChem.
